{"source": "paper PMC5548977", "about": "(ESMO Open, 2017)", "key": {"[1]": {"test_system": "patients with advanced solid tumours", "assay": "Phase I dose-escalation study: adverse events, dose-limiting toxicities, MTD", "format": "in vivo, human", "outline": "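Dosing was intravenous on days 1, 8 and 15 every 28 days, with dose by BSA (actual weight) recalculated each cycle. Escalation started at 20 mg/m2 with one patient per level, doubling until ≥grade 2 toxicity, then 3+3, across nine cohorts up to 780 mg/m2, with an expansion cohort at MTD. Dexamethasone 10 mg IV plus IV 5-HT antagonist premedication was recommended. AEs/DLTs were graded by NCI CTCAE V.3.0 and followed 30 days post-treatment.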"}, "[2]": {"assay": "Pharmacokinetics: total ruthenium in plasma by ICP-MS, cycle 1", "format": "in vivo, human", "outline": "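Cycle 1 plasma was taken on days 1, 2 and 8, pre-infusion and at 15 min, 30 min, 1, 2, 4, 6–8, 10–12 and 24 hours post-infusion, plus pre-dose day 8. Total ruthenium (free and bound) was measured by ICP-MS. Drug was reconstituted in normal saline and given intravenously over 30 min (<500 mL) or 60–90 min (>500 mL). Parameters were derived from concentration–time data and summarised descriptively.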"}, "advanced solid tumours": {"test_system": "advanced solid tumours", "assay": "Anti-tumour activity, tumour response by CT", "format": "in vivo, human", "outline": "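Adult patients with refractory advanced solid tumours got intravenous infusions on days 1, 8 and 15 of 28-day cycles, at 20–780 mg/m2. CT response assessment was done at baseline and every two cycles per RECIST V.1.1. Disease control was defined as CR, PR or SD. Evaluable patients had at least one response assessment. Treatment continued until confirmed PD. Analysis was descriptive.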"}, "GRP78": {"test_system": "GRP78", "conditions": "tumour cells; independent preclinical studies; cited from earlier work"}, "[3]": {"test_system": "drug-resistant PDAC cells", "conditions": "cited from earlier work"}, "[4]": {"test_system": "metastatic osteosarcoma cells", "conditions": "ex vivo lung metastases model; cited from earlier work"}, "[5]": {"conditions": "in vitro, combination with different classes of cancer drugs; ref 23 24; cited from earlier work"}, "[6]": {"conditions": "ref 9 10, cited from earlier work"}, "[7]": {"conditions": "10 patients with disease control"}, "[8]": {"conditions": "efficacy-evaluable population (n=38)"}}, "data": [{"molecule": "[Cl][Ru-]([Cl])([Cl])[Cl].[Na+].c1ccc2[nH]ncc2c1.c1ccc2[nH]ncc2c1", "note": "[IT-139, sodium trans-(tetrachlorobis(1H-indazole)ruthenate(III))]", "values": [{"measurement": "Any adverse event, patients", "setting": "[1]; 20 mg/m^2 (n=1)", "value": 1}, {"measurement": "Maximum severity of adverse event Grade 1, patients", "setting": "[1]; 20 mg/m^2 (n=1)", "value": 1}, {"measurement": "Related adverse event (related to study drug as assessed by the investigator), patients", "setting": "[1]; 20 mg/m^2 (n=1)", "value": 1}, {"measurement": "Any adverse event, patients", "setting": "[1]; 40 mg/m^2 (n=1)", "value": 1}, {"measurement": "Maximum severity of adverse event Grade 2, patients", "setting": "[1]; 40 mg/m^2 (n=1)", "value": 1}, {"measurement": "Related adverse event (related to study drug as assessed by the investigator), patients", "setting": "[1]; 40 mg/m^2 (n=1)", "value": 1}, {"measurement": "Any adverse event, patients", "setting": "[1]; 80 mg/m^2 (n=1)", "value": 1}, {"measurement": "Maximum severity of adverse event Grade 1, patients", "setting": "[1]; 80 mg/m^2 (n=1)", "value": 1}, {"measurement": "Related adverse event (related to study drug as assessed by the investigator), patients", "setting": "[1]; 80 mg/m^2 (n=1)", "value": 1}, {"measurement": "Any adverse event, patients", "setting": "[1]; 160 mg/m^2 (n=1)", "value": 1}, {"measurement": "Maximum severity of adverse event Grade 1, patients", "setting": "[1]; 160 mg/m^2 (n=1)", "value": 1}, {"measurement": "Related adverse event (related to study drug as assessed by the investigator), patients", "setting": "[1]; 160 mg/m^2 (n=1)", "value": 1}, {"measurement": "Any serious adverse event, patients", "setting": "[1]; 320 mg/m^2 (n=7)", "value": 4}, {"measurement": "Discontinued treatment due to adverse event, patients", "setting": "[1]; 320 mg/m^2 (n=7)", "value": 1}, {"measurement": "Maximum severity of adverse event Grade 1, patients", "setting": "[1]; 320 mg/m^2 (n=7)", "value": 1}, {"measurement": "Maximum severity of adverse event Grade 2, patients", "setting": "[1]; 320 mg/m^2 (n=7)", "value": 3}, {"measurement": "Maximum severity of adverse event Grade 3, patients", "setting": "[1]; 320 mg/m^2 (n=7)", "value": 3}, {"measurement": "Maximum severity of adverse event ≥ Grade 3, patients", "setting": "[1]; 320 mg/m^2 (n=7)", "value": 3}, {"measurement": "Related adverse event (related to study drug as assessed by the investigator), patients", "setting": "[1]; 320 mg/m^2 (n=7)", "value": 7}, {"measurement": "Related serious adverse event, patients", "setting": "[1]; 320 mg/m^2 (n=7)", "value": 1}, {"measurement": "Any adverse event, patients", "setting": "[1]; 420 mg/m^2 (n=5)", "value": 5}, {"measurement": "Any serious adverse event, patients", "setting": "[1]; 420 mg/m^2 (n=5)", "value": 1}, {"measurement": "Discontinued treatment due to adverse event, patients", "setting": "[1]; 420 mg/m^2 (n=5)", "value": 2}, {"measurement": "Maximum severity of adverse event Grade 1, patients", "setting": "[1]; 420 mg/m^2 (n=5)", "value": 1}, {"measurement": "Maximum severity of adverse event Grade 2, patients", "setting": "[1]; 420 mg/m^2 (n=5)", "value": 2}, {"measurement": "Maximum severity of adverse event Grade 3, patients", "setting": "[1]; 420 mg/m^2 (n=5)", "value": 2}, {"measurement": "Maximum severity of adverse event ≥ Grade 3, patients", "setting": "[1]; 420 mg/m^2 (n=5)", "value": 2}, {"measurement": "Related adverse event (related to study drug as assessed by the investigator), patients", "setting": "[1]; 420 mg/m^2 (n=5)", "value": 4}, {"measurement": "Any adverse event, patients", "setting": "[1]; 500 mg/m^2 (n=3)", "value": 3}, {"measurement": "Maximum severity of adverse event Grade 1, patients", "setting": "[1]; 500 mg/m^2 (n=3)", "value": 1}, {"measurement": "Maximum severity of adverse event Grade 2, patients", "setting": "[1]; 500 mg/m^2 (n=3)", "value": 2}, {"measurement": "Related adverse event (related to study drug as assessed by the investigator), patients", "setting": "[1]; 500 mg/m^2 (n=3)", "value": 2}, {"measurement": "Any serious adverse event, patients", "setting": "[1]; 625 mg/m^2 (n=18)", "value": 6}, {"measurement": "Discontinued treatment due to adverse event, patients", "setting": "[1]; 625 mg/m^2 (n=18)", "value": 2}, {"measurement": "Maximum severity of adverse event Grade 1, patients", "setting": "[1]; 625 mg/m^2 (n=18)", "value": 4}, {"measurement": "Maximum severity of adverse event Grade 2, patients", "setting": "[1]; 625 mg/m^2 (n=18)", "value": 4}, {"measurement": "Maximum severity of adverse event Grade 3, patients", "setting": "[1]; 625 mg/m^2 (n=18)", "value": 9}, {"measurement": "Maximum severity of adverse event Grade 5, patients", "setting": "[1]; 625 mg/m^2 (n=18)", "value": 1}, {"measurement": "Maximum severity of adverse event ≥ Grade 3, patients", "setting": "[1]; 625 mg/m^2 (n=18)", "value": 10}, {"measurement": "Related serious adverse event, patients", "setting": "[1]; 625 mg/m^2 (n=18)", "value": 1}, {"measurement": "duration of QTc prolongation after infusion", "setting": "[1]; 780 mg/m^2", "value": "up to 10 hours"}, {"measurement": "Any adverse event, patients", "setting": "[1]; 780 mg/m^2 (n=9)", "value": 9}, {"measurement": "Any serious adverse event, patients", "setting": "[1]; 780 mg/m^2 (n=9)", "value": 4}, {"measurement": "Maximum severity of adverse event Grade 1, patients", "setting": "[1]; 780 mg/m^2 (n=9)", "value": 1}, {"measurement": "Maximum severity of adverse event Grade 2, patients", "setting": "[1]; 780 mg/m^2 (n=9)", "value": 4}, {"measurement": "Maximum severity of adverse event Grade 3, patients", "setting": "[1]; 780 mg/m^2 (n=9)", "value": 3}, {"measurement": "Maximum severity of adverse event Grade 5, patients", "setting": "[1]; 780 mg/m^2 (n=9)", "value": 1}, {"measurement": "Maximum severity of adverse event ≥ Grade 3, patients", "setting": "[1]; 780 mg/m^2 (n=9)", "value": 4}, {"measurement": "Related adverse event (related to study drug as assessed by the investigator), patients", "setting": "[1]; 780 mg/m^2 (n=9)", "value": 9}, {"measurement": "Related serious adverse event, patients", "setting": "[1]; 780 mg/m^2 (n=9)", "value": 2}, {"measurement": "overall tolerability", "setting": "[1]; 20 to 780 mg/m^2", "value": "well tolerated"}, {"measurement": "cumulative toxicity", "setting": "[1]; across dose levels", "value": "no evidence of cumulative toxicity"}, {"measurement": "drug-related renal toxicity", "setting": "[1]; all dose levels", "value": "no evidence of drug-related renal toxicity"}, {"measurement": "MTD (maximum-tolerated dose)", "setting": "[1]; i.v. infusion days 1, 8 and 15 every 28 days", "value": 625, "unit": "mg/m^2"}, {"measurement": "effect on platelets or white blood cells", "setting": "[1]; in vivo", "value": "no effect on platelets or white blood cells"}, {"measurement": "patients with an AE that led to treatment discontinuation", "setting": "[1]; n=46, all dose levels", "value": 11, "unit": "%"}, {"measurement": "PR prolongation", "setting": "[1]; no control group, chance effect not excluded", "value": "evidence for PR prolongation"}, {"measurement": "Creatine clearance", "setting": "[1]; over time, all dose levels", "value": "stable over time and across all dose levels"}, {"measurement": "serum discolouration at blood draw", "setting": "[1]; three patients (four blood draws), without any clinical correlates", "value": "discoloured serum, green in colour"}, {"measurement": "Any serious adverse event, patients", "setting": "[1]; total patients (n=46)", "value": 15}, {"measurement": "Discontinued treatment due to adverse event, patients", "setting": "[1]; total patients (n=46)", "value": 5}, {"measurement": "Maximum severity of adverse event Grade 1, patients", "setting": "[1]; total patients (n=46)", "value": 11}, {"measurement": "Maximum severity of adverse event Grade 5, patients", "setting": "[1]; total patients (n=46)", "value": 2}, {"measurement": "Maximum severity of adverse event ≥ Grade 3, patients", "setting": "[1]; total patients (n=46)", "value": 19}, {"measurement": "Related serious adverse event, patients", "setting": "[1]; total patients (n=46)", "value": 4}, {"measurement": "mean half-life (t1/2)", "setting": "[2]; across dose levels, may not represent true terminal half-life", "value": 113, "unit": "h"}, {"measurement": "pharmacokinetic linearity", "setting": "[2]; across the dose range evaluated (20-780 mg/m^2)", "value": "first-order linear pharmacokinetics"}, {"measurement": "dose dependence of PK parameters", "setting": "[2]; in vivo", "value": "increased proportionally with dose"}, {"measurement": "mean total clearance (CLtotal)", "setting": "[2]; in vivo", "value": 164, "unit": "mL/h"}, {"measurement": "percentage of the administered dose excreted in the urine (mean)", "setting": "[2]; in vivo", "value": 1.14, "unit": "%"}, {"measurement": "patients with target lesion size reductions", "setting": "advanced solid tumours; 8 of 38 efficacy-evaluable patients", "value": 21, "unit": "%"}, {"measurement": "median duration of disease control", "setting": "advanced solid tumours; [7]", "value": 9, "unit": "weeks"}, {"measurement": "range of duration of disease control", "setting": "advanced solid tumours; [7]", "value": "1–98 weeks"}, {"measurement": "duration of SD from initiation of therapy until PD", "setting": "advanced solid tumours; carcinoid patient continued on compassionate use protocol", "value": 54, "unit": "weeks"}, {"measurement": "number of patients with PR", "setting": "advanced solid tumours; [8]", "value": 1}, {"measurement": "number of patients with SD", "setting": "advanced solid tumours; [8]", "value": 9}, {"measurement": "disease control in patients with carcinoid neuroendocrine tumours", "setting": "advanced solid tumours; one PR and two SDs", "value": "three of five patients had disease control"}, {"measurement": "single-agent anti-tumour activity", "setting": "advanced solid tumours; weekly i.v. days 1, 8 and 15 of every 28-day cycle", "value": "modest anti-tumour activity"}, {"measurement": "effect on stress induction of GRP78", "setting": "GRP78", "value": "suppressing the stress induction of GRP78 in tumour cells"}, {"measurement": "effect on GRP78 chemoresistance", "setting": "[3]; PDAC model", "value": "inhibits GRP78 chemoresistance"}, {"measurement": "sensitivity to cytotoxic drugs", "setting": "[3]; in combination with gemcitabine, drug-resistant PDAC cells", "value": "sensitivity to cytotoxic drugs was restored"}, {"measurement": "tumour burden", "setting": "[4]", "value": "decrease in tumour burden after treatment"}, {"measurement": "synergy in combination", "setting": "[5]", "value": "marked synergy"}]}, {"molecule": "imidazolium-(trans-DMSO-imidazole-tetrachlororuthenate) [NAMI-A]", "values": [{"measurement": "tolerability", "setting": "[6]; monotherapy, clinic trials", "value": "moderately tolerated"}, {"measurement": "activity in combination", "setting": "[6]; phase I/II combination study with gemcitabine", "value": "less activity in combination than with gemcitabine therapy alone"}]}]}
